This passage reports activation (% of control) results from PubChem BioAssay AID871 (The Scripps Research Institute Molecular Screening Center, 2007).

Among all 190,000 compounds or so, about 1,800 (0.95%) were called active. The sample holds actives, similar compounds and a random draw of the others, so the mix is not that of the screen. Values without a mark were called inactive.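 Rule for the calls: active = activation above the screen-wide mean of compound activation plus 3 SD (cut at about 130% in these data); inactive = the rest.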

The nature of this assay: enhancers of STAT3 transcriptional signaling – U3A cells, luciferase, luminescence, MLSCN library, primary screen (AID 871).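 Note: 0% = background luminescence of wells with medium and substrate only.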 The conditions noted are these: IL-6 STAT3-luciferase reporter, at 5.6 µM, stronger effect = higher value, 100% = signal with IL-6 EC80 alone. Summed up:
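Test system: Human STAT1-deficient U3A cells with stable STAT3-luciferase reporter | Also added: Interleukin-6, 33 ng/mL | Timing: Compound pre-incubation 1 h before IL-6, then 6 h stimulation at 37 °C | Technique: Luciferase reporter luminescence | Read-out: Percent of IL-6-only median luminescence | Benchmarks: IL-6-only wells as 100% reference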
Take `Cc1cccc(N(CC(=O)N=Nc2c(O)[nH]c3ccccc23)S(C)(=O)=O)c1C`: the activation (% of control) is 140% (active).
For `C/C(=N/NC(=O)c1ccc(NC(=O)c2ccc(F)cc2)cc1)c1ccccc1`, the activation (% of control) was 85.3%.
Turning to `Cc1c(CCO)c(=O)n(-c2ccccc2)n1S(=O)(=O)c1ccc(F)cc1`, the activation (% of control) is 100%.
On to `CC(=O)c1ccc(NC(=O)C(C)N(C)CC(=O)Nc2ccccc2Cl)cc1` (stereo not drawn), for which the activation (% of control) is 96.3%.
With `C/C(=N\NC(=O)CNc1cccc2ccccc12)c1ccc(Br)s1`, the activation (% of control) was 137% (active).
Take `CCc1nnc(NC(=O)[C@@H](NC(=O)c2cccc(C)c2)C(C)C)s1`: the activation (% of control) was 101%.
On to `Cc1nc(NC(=O)c2cccc(Cl)c2)sc1-c1csc(Nc2cccc(Cl)c2)n1`, for which the activation (% of control) was 117%.
In the case of `COc1ccc(C(CC(=O)c2ccccc2)S(=O)(=O)c2ccccc2)cc1` (stereo not drawn), the activation (% of control) was 110%.
`Fc1ccc(COc2cccc(-c3n[nH]c(=S)o3)c2)cc1`: the activation (% of control) is 102%.
With `Cc1ccnc(NS(=O)(=O)c2ccc(NC(=O)c3ccc(S(=O)(=O)N4CCOCC4)cc3)cc2)n1`, the activation (% of control) is 100%.
With `CCCS(=O)(=O)Nc1c(C(=O)O)[nH]c2ccccc12`, the activation (% of control) is 184% (active).
Turning to `CCOC(=O)N1CCN(CC(=O)Nc2ccc(F)cc2)CC1`, the activation (% of control) was 108%.
Consider `COc1cc(NS(=O)(=O)c2ccc(NC(=O)c3ccc(S(=O)(=O)N4CCCCC4)cc3)cc2)ncn1`, for which the activation (% of control) was 97.5%.
`Fc1ccc2nc(-c3ccccc3)nc(SCc3nnc(-c4ccccc4)o3)c2c1`: the activation (% of control) was 141% (active).
Regarding `Cc1cccnc1NC(=O)CSc1nnc(COc2ccc(C(C)C)cc2)n1C`, the activation (% of control) is 98.9%.
Regarding `Cc1ccc(Nc2nc(-c3sc(NC(=O)c4ccccc4)nc3C)cs2)cc1`, the activation (% of control) was 138% (active).
The result for `CCCCn1c(=O)c(CCC(=O)OCC(=O)Nc2ccc(C)c(Cl)c2)nc2ccccc21` reads 100%; that for `CCOC(=O)N1CCN(CCC(=O)Nc2cc(OC)ccc2OC)CC1`, 111%.
Consider `O=C(CCn1c(=S)[nH]c2ccccc2c1=O)NCCCN1CCCC1=O`, for which the activation (% of control) is 98.6%.
Consider `O=Cc1ccc(OCc2cn3ccccc3n2)cc1`, for which the activation (% of control) is 101%.
Take `COc1cccc(C(=O)Nc2ccc(N3CCCC3)cc2)c1`: the activation (% of control) was 90.1%.
For the compound `Cc1c(Cl)c([N+](=O)[O-])nn1CCCC(=O)NC(C)c1ccccc1` (stereo not drawn), the activation (% of control) is 101%.
As to `CC(=O)NCCC(=O)Nc1cc(S(=O)(=O)N2CCOCC2)ccc1N1CCOCC1`, the activation (% of control) was 105%.
With `C[n+]1ccc(/C=C/c2c[nH]c3ccccc23)cc1`, the activation (% of control) is 115%.
Turning to `Cc1cccc(N=Nc2c(C)[nH]n(-c3ccccc3)c2=O)c1`, the activation (% of control) is 122%.
On to `CC1CCc2sc(C(=O)N/N=C/C3CCCCC3)cc2C1` (stereo not drawn), for which the activation (% of control) is 103%.
Turning to `COc1ccccc1-c1nnc(SCC(=O)Nc2cc(C)on2)o1`, the activation (% of control) is 91%.
Take `CC12CN(NC(=O)c3ccc(Cl)cc3)C3(C#N)CC1CCC23C` (stereo not drawn): the activation (% of control) is 104%.
With `CN(C)/C(=N\OC(=O)c1ccccc1)c1nonc1N`, the activation (% of control) is 97.7%.
With `CC(C)CNC(=O)/C=C/C(=O)O`, the activation (% of control) was 103%.
`O=C(Nc1ccccc1)Nc1nc2ccccc2s1`: the activation (% of control) is 100%.
As to `COc1ccc([N+](=O)[O-])cc1NC(=O)C(C)OC(=O)C1c2ccccc2Oc2ccccc21` (stereo not drawn), the activation (% of control) is 106%.
As to `COc1cc2c(cc1/C=C1/NC(=O)N(c3ccccc3)C1=O)OCO2`, the activation (% of control) is 88.5%.
For the compound `O=c1[nH]c(CSc2ncc(-c3ccc(F)cc3)n2Cc2ccco2)nc2ccccc12`, the activation (% of control) was 152% (active).
In the case of `COc1ccc(N2C(=O)CC(Nc3ccc(F)cc3)C2=O)c([N+](=O)[O-])c1` (stereo not drawn), the activation (% of control) was 92.9%.
The result for `CC1=NNC(=O)C1CCC(=O)N/N=C\c1ccc(Cl)c(Cl)c1` (stereo not drawn) reads 108%; that for `C=Cn1c(C(=O)O)ccc1-c1ccc(OC)cc1`, 103%.
For `c1ccc(-c2cn3c(n2)CCc2ccc4cccnc4c2-3)cc1`, the activation (% of control) was 157% (active).
In the case of `CCc1c(C)nc2c(OC)cccc2c1Cl`, the activation (% of control) is 101%.
`COc1ccccc1-c1nnc(SCC(=O)Nc2ccccc2)o1`: the activation (% of control) is 91.3%.
In the case of `CC1(C)CC(=O)CC2(C1)NCC(c1ccccc1Cl)c1c2[nH]c2ccccc12` (stereo not drawn), the activation (% of control) is 105%.
`O=C(c1ccccc1)N1CCN(c2ccc([N+](=O)[O-])c(NCc3ccco3)c2)CC1`: the activation (% of control) was 107%.
The result for `COc1ccccc1-c1nnc(SCC(=O)N2CC(C)CC(C)C2)o1` (stereo not drawn) reads 138% (active); that for `Cc1ccc(NC(=O)c2cc(-c3ccc(C)o3)nc3ccccc23)nc1`, 104%.
Under `COc1ccc2nc(/N=C(\N)NC(=O)Nc3ccccc3)nc(C)c2c1` stands 100%.
With `CCC(C(=O)Nc1ccc2c(c1)OCCO2)c1ccccc1` (stereo not drawn), the activation (% of control) is 93.2%.
As for `CCCC1OC23CCCCC2C(C#N)(C#N)C1(C#N)C(=N)O3` (stereo not drawn), the activation (% of control) was 104%.
In the case of `COc1ccccc1CN(C)c1nnnn1-c1ccccc1`, the activation (% of control) was 99.5%.
Turning to `O=C1NC2(CCCCCC2)C(=O)N1CCS(=O)(=O)Oc1ccccc1`, the activation (% of control) is 104%.
For the compound `COc1cc(/C=C/C(=O)OCC(=O)NC(=O)NCc2ccccc2)ccc1OCC#N`, the activation (% of control) is 95.5%.
Under `O=C(O)/C(=C/c1cccnc1)NC(=O)c1ccccc1` stands 107%; under `Cc1ccc(NC(=O)c2cc([N+](=O)[O-])ccc2Cl)c(O)c1`, 138% (active).
Consider `Clc1ccc(-c2nc3ccccn3c2CN2CCSCC2)cc1`, for which the activation (% of control) was 99.3%.
For the compound `COc1cccc(-n2c(=S)[nH]c3c(oc4ccccc43)c2=O)c1`, the activation (% of control) is 136% (active).
`COC(=O)c1[nH]c2ccccc2c1NS(=O)(=O)c1ccc(OC)cc1OC`: the activation (% of control) is 149% (active).
In the case of `Cn1cccc1-c1nc2ccccc2n1C`, the activation (% of control) was 89.2%.
Take `CCc1ccccc1NC(=O)CN(C)C(=O)COc1ccc(C)nc1[N+](=O)[O-]`: the activation (% of control) was 104%.
On to `S=c1[nH]nc(-c2cccs2)n1/N=C/c1cccs1`, for which the activation (% of control) was 109%.
Under `COc1ccc(/C=C(/CC(=O)Nc2ccc(C)cc2)c2nc3ccccc3s2)cc1` stands 103%.
The result for `Cc1cccc(NC(=S)Nc2ccc(Cl)c(Cl)c2)c1` reads 92.4%; that for `COc1cccc(C2c3[nH]c4ccccc4c3CCN2Cc2cccc(C)n2)c1` (stereo not drawn), 126%.
For `Cc1csc2ncc(C(=O)N(Cc3ccccc3)c3ccccn3)c(=O)n12`, the activation (% of control) is 144% (active).
The result for `Cc1ccc(NC(=O)c2sc3nc(N)c(C#N)cc3c2N)cc1` reads 100%.
